Experimental findings from ChEMBL document CHEMBL3861974, “Discovery of a Selective Aurora A Kinase Inhibitor by Virtual Screening” (J Med Chem, 2016) are described below.

Activity calls are given as the source filed them. No cut-off for these calls is given here.

The target of assay [1] is T1, Aurora kinase A (Homo sapiens) (UniProt O14965).
T1 sequence (whole entry): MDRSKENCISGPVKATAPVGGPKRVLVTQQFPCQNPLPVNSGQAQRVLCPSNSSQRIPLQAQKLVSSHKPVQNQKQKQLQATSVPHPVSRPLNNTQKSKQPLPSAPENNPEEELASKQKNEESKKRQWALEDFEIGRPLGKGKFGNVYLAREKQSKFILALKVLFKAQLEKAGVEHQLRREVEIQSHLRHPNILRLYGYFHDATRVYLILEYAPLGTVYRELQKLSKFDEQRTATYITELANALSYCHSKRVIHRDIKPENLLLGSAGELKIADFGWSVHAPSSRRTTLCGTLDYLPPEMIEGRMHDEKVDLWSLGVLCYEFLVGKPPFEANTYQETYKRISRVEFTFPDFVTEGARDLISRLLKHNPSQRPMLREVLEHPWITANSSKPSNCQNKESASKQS
The assay can be described thus: Inhibition of Aurora A kinase localization at spindle microtubules in human HeLa Kyoto cells at 10 uM incubated for 20 hrs. The format is cell-based. In short, it runs like this:
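HeLa Kyoto cells were treated overnight, then immunostained for Aurora A and TPX2 with DNA counterstain. Aurora A at spindle microtubules versus centrosomes was assessed by fluorescence imaging.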

Another assay has as its target T2, Aurora kinase A (Homo sapiens, UniProt O14965).
T2 sequence (O14965 whole entry): T1 sequence (whole entry)
The assay can be described thus: Inhibition of His-tagged human Aurora A kinase ([…] residues) expressed in Escherichia coli BL21 (DE3) Rosetta cells using biotinylated STK2 substrate incubated for 30 mins in presence of 2 uM TPX2 by HTRF assay. In outline: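 Biochemical kinase inhibition was read by HTRF with 20 µM ATP. Aurora B was assayed as its complex with the activator INCENP. For Aurora A, IC50 curves were recorded at different TPX2 concentrations.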

In a further assay the target is Aurora kinase B (Homo sapiens, UniProt Q96GD4). The assay can be described thus: Inhibition of Aurora B kinase in human HeLa Kyoto cells assessed as induction of accumulation of cells at 8N DNA contant incubated for 48 hrs at 10 uM by flow cytometry. The format is cell-based. In short, it runs like this: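 Cells were treated for 48 h, stained with propidium iodide, and DNA content was analysed by flow cytometry. Cells with 8N and 16N DNA content were scored as a readout of defective cytokinesis.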
Sequence of Aurora kinase B (Q96GD4 whole entry): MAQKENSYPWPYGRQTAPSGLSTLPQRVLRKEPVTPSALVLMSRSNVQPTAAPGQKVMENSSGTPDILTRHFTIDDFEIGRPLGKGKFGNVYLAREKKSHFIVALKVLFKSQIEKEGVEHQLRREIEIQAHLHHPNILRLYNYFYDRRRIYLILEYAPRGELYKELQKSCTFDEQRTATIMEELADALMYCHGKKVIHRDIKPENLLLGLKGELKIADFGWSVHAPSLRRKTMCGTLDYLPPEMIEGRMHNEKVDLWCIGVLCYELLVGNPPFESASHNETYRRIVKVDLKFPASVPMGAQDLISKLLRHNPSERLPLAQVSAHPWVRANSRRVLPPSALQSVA

A short description of assay [2]: Glutathione reactivity at 30 uM assessed as GSH adduct formation after 24 hrs in presence of 5 mM GSH, pH 7.4 buffer at 37 degC by LC-MS method. In outline:
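Test compound at 30 µM was incubated with 5 mM GSH in H2O/CH3CN (4:1) at 37 °C and followed by LC-MS over 24 h. The GSH adduct was identified by MS. Parent was quantified by integrating its 310 nm absorption peak against 9-methylcarbazole as internal control. Values are the average of two independent experiments.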

Take `CCc1ccc(/N=C2\S/C(=C\c3ccnc(Nc4ccc(C(=O)O)cn4)c3)C(=O)N2C)cc1`: the inhibition entry in assay [1] is “Active”. Besides, the concentration for half-maximal inhibition (IC50) on Aurora kinase A came to 1400 nM. The inhibition entry on Aurora kinase B was “Active”. In assay [2], the Drug metabolism is 50% and the Stability result was “Stable”.
